These results are taken from ChEMBL document CHEMBL1155544, “Syntheses and structure-activity relationship (SAR) studies of 2,5-diazabicyclo[2.2.1]heptanes as novel alpha7 neuronal nicotinic receptor (NNR) ligands” (Bioorg Med Chem Lett, 2010).

This data set in a line: Metabolic stability in human liver microsome assessed as compound remaining after 30 mins. The class given is ADME. Particulars: liver microsomes, read-out: Stability. In short, it runs like this:
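Human liver microsomes, 30 min incubation; read-out is percent of parent compound remaining.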

As to `CN1C[C@@H]2C[C@H]1CN2c1ccc(-c2ccc3[nH]ccc3c2)nn1`, the remaining at 0.5 h was determined as 97%.
